One series relates to Ebolavirus. The series can be described thus: Antiviral activity against Ebolavirus infected in african green monkey COS1 cells assessed as inhibition of viral replication after 32 hrs by luciferase reporter gene assay. The class given is functional, COS-1. In a few lines: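 Ebola minigenome assay, not live virus: COS-1 cells in suspension were batch-transfected with minireplicon and NP/VP35/L support plasmids, then plated in 96-well format. Compounds in DMSO were added at 10 μM final; DMSO-only wells served as controls. Luciferase was read after 32 h. Percent inhibition = 1 − (compound-well signal / mean DMSO-well signal) × 100.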
Background: A reporter such as luciferase makes a cellular process visible.

Series [1] can be described thus: Cytotoxicity against african green monkey COS1 cells assessed as reduction in cell viability after 32 hrs by luminescent assay. As to conditions: chlorocebus aethiops, read-out: INH. The class given is cell-based, COS-1. In a few lines: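 Parallel plates of batch-transfected COS-1 cells received the same compounds in DMSO (10 μM final). Cell viability was measured with the CellTiter-Glo luminescent assay to flag cytotoxicity.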

Regarding `CC[C@@H](C(=O)[C@@H](C)[C@@H](O)[C@H](C)[C@@H]1O[C@@H]([C@@H](CC)C(=O)O)CC[C@@H]1C)[C@H]1O[C@]2(C=C[C@@H](O)[C@]3(CC[C@@](C)([C@H]4CC[C@](O)(CC)[C@H](C)O4)O3)O2)[C@H](C)C[C@@H]1C` [SALINOMYCIN], the “inhibition (INH)” value in the series with Ebolavirus is reported as 86%. Further, in series [1], the cytotoxicity at 32 h turned out to be 17%.

For the compound `Cc1c2ccncc2c(C)c2c1[nH]c1ccccc12` [ELLIPTECINE], the “inhibition (INH)” value with Ebolavirus amounted to 99%. Also, the cytotoxicity at 32 h in series [1] was determined as 8%.

For the compound `O=C1C=C2C(=CCOC2O)O1` (configuration not stated) [PATULIN], in the series on Ebolavirus, the “inhibition (INH)” value was found to be 89%. Further, the cytotoxicity at 32 h in series [1] was determined as 20%.

Take `CC[C@H]1CN2CCc3cc(OC)c(OC)cc3[C@@H]2C[C@@H]1C[C@H]1NCCc2cc(O)c(OC)cc21.Cl.Cl` [CEPHAELINE DIHYDROCHLORIDE]: the “inhibition (INH)” value with Ebolavirus worked out at 99%. The cytotoxicity at 32 h in series [1] was 14%.

Consider `CC[C@H]1CN2CCc3cc(OC)c(OC)cc3[C@@H]2C[C@@H]1C[C@H]1NCCc2cc(OC)c(OC)cc21.Cl.Cl` [EMETINE HYDROCHLORIDE], for which the “inhibition (INH)” value in the series on Ebolavirus is 99%. Besides, in series [1], the cytotoxicity at 32 h came out at 3%.

For `COc1cccc2c1C(=O)c1c(O)c3c(c(O)c1C2=O)C[C@@](O)(C(=O)CO)C[C@@H]3O[C@H]1C[C@H](N)[C@H](O)[C@H](C)O1.Cl` [DOXORUBICIN HYDROCHLORIDE], the “inhibition (INH)” value in the series on Ebolavirus was found to be 97%. Further, the cytotoxicity at 32 h in series [1] came out at 25%.

(Values after ChEMBL document CHEMBL1629687, “Minigenome-based reporter system suitable for high-throughput screening of compounds able to inhibit Ebolavirus replication and/or transcription” (Antimicrob Agents Chemother, 2010).)
